This sample holds only a part of the variants without activity.
B1: tRNA (parent)
chain: GUUCCGUUGGCGUAAUGGUAACGCGUCUCCCUCCUAAGGAGAAGACUGCGGGUUCGAGUCCCGUACGGAACG

Variants of: B1
Experiment: yeast fitness relative to wild type (ratio to wild type); higher = fitter; tRNA-Arg(CCU), competitive growth, 37 C, YPD
Method in brief: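 Variants of the tRNA-Arg(CCU) gene were chemically synthesised with a 3% per-site mutation rate across 69 sites and placed at the native genomic locus in Saccharomyces cerevisiae. Six parallel replicates of the pooled strains were competed in YPD at 37°C for 24 hours, and gene amplicons from the start and end populations were read by 100-nucleotide paired-end sequencing. Darwinian fitness relative to wild type was derived from changes in genotype frequencies. Genotypes required ≥ 100 starting reads, and estimates < 0.5 were set to 0.5.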

With GUUCCGUUCGCGUAAUGGUAACGCGCCUCCCUCGUAGGGAGAAGACUGCGGGUUCGAGUCCCGUACGGAACG [G9C U26C C34G A37G] as the variant, how does the yeast fitness read?
The yeast fitness was 0.591.

Which yeast fitness does the source give for GUUCCGUUCGCGUAAUGGCAACGCGUCUCCCUCCUAAGGAGAAGACUACGGGUUCGAGUCCCGUACGGAACG [G9C U19C G48A] here?
Its yeast fitness is 0.901.

For GUUCCGUUUGCGUAAUGGUAACGCGUCUCCCUCCUAAGGAGAAGACUGCGGGUUCGAGUCCCGUACGGAACG [G9U], which yeast fitness is on record?
Its yeast fitness is 0.955.

Which yeast fitness does the source give for GUUCCGUUCGCGUAAUGGUAACGCGUCGUCCUCCUAAGGAGAAGACUGUGGGUAUGAGUCCCGUACGGACCG [G9C U28G C29U C49U U54A C55U A70C] here?
Its yeast fitness is at most 0.5.

With GUUCCGUUCGCGUAAUGGCAACCCGUCUCCCUCCUAAGGAGAAGACUGCGGGUUCGAGACCCGUACGCAACG [G9C U19C G23C U59A G68C] as the variant, how does the yeast fitness read?
Its yeast fitness is 0.548.

For GUUCCGUUGACGUUAUGGUGACGCGGCUCCGUCGUAAGGAGUCGACUGCCGGUUCGAGUCCCAUACGGAACG [G10A A14U A20G U26G C31G C34G A42U A43C G50C G63A], which yeast fitness is on record?
Its yeast fitness is at most 0.5.

With GUUCCGUUCGCGUAAUGGUAACGCGUCUCCCUCCUAAGGAGAAGACUGCGGGUGCGAGUCCCGUACGGACCG [G9C U54G A70C] as the variant, how does the yeast fitness read?
The yeast fitness was 0.545.

With GUUCCGUUCGCGUAAUGGUAACGCGUCUCCCACCUAAGGAGAAGACUGCGGGUUCGACUCCCGUACGGAACG [G9C U32A G58C] as the variant, how does the yeast fitness read?
Its yeast fitness is 0.583.

With GUUCCGUUUGCGUAAUGGUAACGCGUCUCCCUCUUAAGGAAAAGACUGCGGGUUCGAGUCCCGUACGGAACG [G9U C34U G41A] as the variant, how does the yeast fitness read?
The yeast fitness was at most 0.5.

For GUUCCGUUCGCGUAAUGGUAACGCGGCUCCCACCUAAGGAGAAGACUGCGGGUUCGUGUCCCGUACGGAACG [G9C U26G U32A A57U], which yeast fitness is on record?
The yeast fitness was 0.633.

With GUUCCGUUUGCGUAAUGGUAACGCGUCUCCCUCCUAAGGAGAAGACUGCGGGUUCGAGUCCCGUACGCAACG [G9U G68C] as the variant, how does the yeast fitness read?
The yeast fitness was 0.77.

Which yeast fitness does the source give for GUUCCGUUGACGUGAUGGUAACGCGUCUCCCUCCUAAGGAGAAGACUGCGGGUUCGAGUCCCGUACGGAACG [G10A A14G] here?
Its yeast fitness is 0.671.

For GUUCCGUUGACGUCAUGGUAACGCGUCUCCCUCCUAAGGAGAAGACUGCGGGUUCGAGUCCCGUACGGAACG [G10A A14C], which yeast fitness is on record?
The yeast fitness was 0.539.

For GUUCCGUUCGCGUAAUGGUAACGCGUCCCCCUCCUACGGAGAAGAGUGCGGGUUCGAGUCCCGUACGGAACG [G9C U28C A37C C46G], which yeast fitness is on record?
Its yeast fitness is 0.768.

With GUUCCGUUCGCGUAAUGGCAACGCGUCUCCCUCCUAAGGAGAAGACUACGGGUUCGAGUCCCGUAUGGAACG [G9C U19C G48A C66U] as the variant, how does the yeast fitness read?
The yeast fitness was 0.657.

Which yeast fitness does the source give for GUUCCGUUUGCGUAAUGGUAACGCGUCUCCCUCCUAAGGAGAAGACUGCGGGUUCGAGUCCCGUUCGGAACG [G9U A65U] here?
Its yeast fitness is 0.639.

For GUUCCGUUCGCGUAAUGGCAACGCGUCUCCAUCCUAAGGAGAAGACUGCGGGUUUGAGUCCCGUACGGCACG [G9C U19C C31A C55U A69C], which yeast fitness is on record?
The yeast fitness was 0.547.

Which yeast fitness does the source give for GUUCCGUUCGCGUAAUGGUAACGCGCCUCCCUCGUAGGGAGAAGACUGCGGGUUCGAGUGCCGUCCGGAACG [G9C U26C C34G A37G C60G A65C] here?
Its yeast fitness is at most 0.5.

For GUUCCGUUUGCGCAAUGGUAACGCGUCUCCCUCCUAAGGAGAAGACUGCGGGUUCGCGUCCCGUAAGGAACG [G9U U13C A57C C66A], which yeast fitness is on record?
Its yeast fitness is at most 0.5.

Which yeast fitness does the source give for GUUCCGUUUGCGUAAUGGUAACGCGUCUCCCUUCUAAGGAGAUGACUGCGGGUUCGAGGCCCGUACGGAACG [G9U C33U A43U U59G] here?
Its yeast fitness is 0.676.

For GUUCCGUUUGCGUAAUGGUCACGCGUCUUCCUCCUAAGGAGAAGACUGCCGGUUCGAGGCCUGUACGAAACG [G9U A20C C29U G50C U59G C62U G68A], which yeast fitness is on record?
Its yeast fitness is at most 0.5.

With GUUCCGUUGACGUGAUGGUAACGCGUUUCCCUCCUAAGGCGAAGACACCGGGUUCGAGUCCCGUACGGAACG [G10A A14G C27U A40C U47A G48C] as the variant, how does the yeast fitness read?
The yeast fitness was at most 0.5.

With GUUCCGUUCGCGUAAUGGUAACGCGUCUCCCACCUAAGGAGAAGACUGCGGGUUCGAGUCCCGUACGGAACG [G9C U32A] as the variant, how does the yeast fitness read?
Its yeast fitness is 0.648.

Which yeast fitness does the source give for GUUCCGUUUGCGUAAUGGUAACGUGUCUCCCUCCAAAGGGGAAGACUGCGGGUUCGAGUACCGUACCGAACG [G9U C24U U35A A40G C60A G67C] here?
The yeast fitness was at most 0.5.

For GUUCCGUUCGCGUAAUGGUAACGCGUCUCCCUCCGAAGGAAAAGACUGCGGGUUCAAGUCCCGUACGGACCG [G9C U35G G41A G56A A70C], which yeast fitness is on record?
The yeast fitness was at most 0.5.

For GUUCCGUUCGCGUAAUGGUAACGCGUCUCCCGCCUAAGGAGAAGACUGCGGGUUCGAGUCCCGUACGGACCG [G9C U32G A70C], which yeast fitness is on record?
Its yeast fitness is at most 0.5.

For GUUCCGUUCGCGUAAUGGUAACGCGUCUCCCUCCUAAGGAGAAGACUGCGGGUCCGAGUCCCGUACGGAACG [G9C U54C], which yeast fitness is on record?
The yeast fitness was 0.704.

With GUUCCGUUCGCGUAAUGGUAACGCGUCUCCCUCCUAAGGAGAAGACUGCGGGUACGAGUCCCGUACGGAACG [G9C U54A] as the variant, how does the yeast fitness read?
The yeast fitness was 0.658.

With GUUCCGUUCGCGUAAUGGCAACGCGUCUCCGUCCUAAGGAGAAGACUGCGGGUUCGAGUCCCGUACGGAACG [G9C U19C C31G] as the variant, how does the yeast fitness read?
Its yeast fitness is 0.605.

Which yeast fitness does the source give for GUUCCGUUUGCGUAAUGGUAACGCGUCUGCCUCCUAAGGAGAAGACUGCGGGUUCGAGUCCCGUUCGGAACG [G9U C29G A65U] here?
Its yeast fitness is at most 0.5.

With GUUCCGUUGACGUGAUGGUAACGCGUCUCCCUCCUAAGGAGAAGAAUGCGGGUUCGGGUCCCGUACGGAACG [G10A A14G C46A A57G] as the variant, how does the yeast fitness read?
Its yeast fitness is at most 0.5.

For GUUCCGUUUGCGUAAUGGUAACGCGUCUCCCUCCUAAGCAGAAGACUGCGGGUUCGAGUCCCGUACGGACCG [G9U G39C A70C], which yeast fitness is on record?
The yeast fitness was at most 0.5.

With GUUCCGUUCGCGUAAUGGUAACGCGUCGCCCUCCUAAGGAGAAGACUGCGGGUUGGAGUCCCGUACGGUACG [G9C U28G C55G A69U] as the variant, how does the yeast fitness read?
Its yeast fitness is at most 0.5.

Which yeast fitness does the source give for GUUCCGUUUGCGUAAUGGUAACGGGUCUCCCUCCUAAGGAGAAGACUGCGGGUUUGAGUCCCGUAUGGAACG [G9U C24G C55U C66U] here?
Its yeast fitness is at most 0.5.

For GUUCCGUUCGCGUAAUGGUAACGCGUCUCCCCCCUGAGGAGAAGACUGCGGGUUCGAGUCCCGUACGGAACG [G9C U32C A36G], which yeast fitness is on record?
The yeast fitness was at most 0.5.

With GUUCCGUUCGCGUAAUGGUAACGCGUCAACCUCCGAAGGAGAAGACUGCGGGUUCGAGUCCCGUACGGAACG [G9C U28A C29A U35G] as the variant, how does the yeast fitness read?
The yeast fitness was at most 0.5.

Which yeast fitness does the source give for GUUCCGUUUGCGUAAUGGUAACGCGUCUCCCUCCUAAGGAGAAGACUGCGGGUUCGAGUCCCGUACGGCACG [G9U A69C] here?
Its yeast fitness is 0.909.

Source: the RNAGym collection of RNA variant scans (doi:10.1126/science.aae0568)
